High-throughput results deposited in PubChem by several laboratories.
Kir21 block: blocks the mouse Kir2.1 inward-rectifier potassium channel. HEK293-Kir2.1, FluxOR thallium flux fluorescence; active compounds read low. B-score at 10 µM. 310,000 tested, 0.85% active. P35561;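 active = fluorescence ratio B-score at or below minus 3 SD of library scores, with starting-brightness B-score within 2 SD, cut at about -4.2 in these data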;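 also: channel flux triggered by added potassium and thallium sulfate stimulus; B-score of peak minus minimum fluorescence over baseline after thallium stimulus; more negative B-score means stronger Kir2.1 block with less thallium influx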
TMEM16A act: mouse TMEM16A channel activation, primary screen. Q8BHY3. HEK293 TMEM16A/YFP-H148Q/I152L, iodide quench fluorescence; active compounds read low. 340,000 tested, 0.3% active. B-score at 10 µM;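 active = fluorescence-ratio B-score plate-corrected deviation score at least 3 library SD below zero, with starting fluorescence score within 5 deviations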;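 also: channel opened by trigger with iodide after compound preincubation; score built on the fluorescence ratio of max minus min over baseline; more negative score means more quench and so TMEM16A activation or potentiation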
SR-BI HDL uptake: mouse SR-BI HDL lipid transfer inhibition | ldlA[mSR-BI] CHO cells, DiI-HDL uptake fluorescence, 3 h | inhibition, % at 12.5 µM | 320,000 tested, 0.96% active;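 active = mean replicate inhibition of at least 70% and a set share of replicates each scoring 70 or more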;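 also: 0% = median of neutral control wells and 100% = median of positive control wells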
FID counter: counter-screen for HCV NS3 helicase inhibitors: DNA intercalator displacement; DNA fluorescent intercalator displacement, fluorescence; inhibition, % at 7.9 µM; 290,000 tested, 0.17% active; AID 1845; in the data active = inhibition above about 37%;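 also: 0% = vehicle and 100% = reference compound; higher means more ethidium bromide displaced from hairpin DNA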
TMEM16A inh: blocks the mouse calcium-activated chloride channel TMEM16A; 310,000 tested, 1.2% active; AID 588511; Q8BHY3; normalized B-score (activity score, 25-100; higher = stronger inhibition) at 10 µM; HEK293 TMEM16A/YFP iodide influx fluorescence, ionomycin;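 active = ratio plate-corrected score three or more library SD toward inhibition, starting fluorescence score within five deviations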;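 also: score derived from kinetic fluorescence span divided by baseline fluorescence per well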
SR-BI uptake up: enhances SR-BI lipid uptake from DiI-HDL; activation, % at 12.5 µM; AID 504775; CHO ldlA[mSR-BI] cells, DiI-HDL uptake fluorescence, 3 h; 100 = double the neutral-control signal; 320,000 tested, 0.096% active;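 active = mean replicate activation of at least 60% and every replicate at or above 60%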;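 also: 0% = median plate neutral-control signal and 100% = twice that signal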
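System: CHO ldlA[mSR-BI] cells / Medium: HEPES-buffered (25 mM, pH 7.4) F12 plus 0.5% BSA / Probe or stimulus: labelled HDL, 10 µg/mL / Doses: single compound concentration, delivered by pin transfer / Schedule: 3 h, 37 °C / Measured by: DiI fluorescence, bottom read / Measure: cell-associated DiI fluorescence as measure of HDL uptake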
The depositor's hits bear a star. A selection: hits, their analogues and other compounds. The true share with any hit is near 3%.

Screening O=C(O)C(C(O)c1ccccc1)[n+]1ccccc1 (stereo unspecified) returned Kir21 block -2.1, TMEM16A act -20*, SR-BI HDL uptake -10, TMEM16A inh inactive and SR-BI uptake up 10.
For CC(C)COc1cccc(-c2cc(C(=O)N/N=C/c3ccncc3)c3ccccc3n2)c1 the results were Kir21 block -1.1, TMEM16A act inactive, SR-BI HDL uptake 79*, FID counter -21, TMEM16A inh inactive and SR-BI uptake up -79.
For CCC(=O)Nc1cccc(C2=NN(c3ccccc3)C(c3ccc(OC)cc3)C2)c1 (stereo unspecified) the results were Kir21 block 0.2, TMEM16A act inactive, SR-BI HDL uptake 70*, FID counter -17, TMEM16A inh inactive and SR-BI uptake up -70.
For O=c1ccc(=O)n(CCc2ccccn2)[nH]1 the results were TMEM16A act inactive, SR-BI HDL uptake -19 and SR-BI uptake up 19.
CCCc1cc(-c2n[nH]c(=S)n2C(C)c2ccccc2)cs1 (stereo unspecified) was read as Kir21 block -0.97, TMEM16A act inactive, SR-BI HDL uptake -15, FID counter -38, TMEM16A inh inactive and SR-BI uptake up 15.
Screening COc1ccc(C2(C(=O)Nc3ccc(S(N)(=O)=O)cc3)CCCC2)cc1 returned Kir21 block 1.6, TMEM16A act -5.1*, SR-BI HDL uptake -8, FID counter -6, TMEM16A inh inactive and SR-BI uptake up 8.
CCC(CC)C(=O)Nc1cc(C(=O)OC)ccc1C(=O)OC was read as Kir21 block 0.02, TMEM16A act inactive, SR-BI HDL uptake -67, FID counter -19, TMEM16A inh inactive and SR-BI uptake up 67*.
For Cc1ccc2nc(Cl)c3cc(C(=O)N(CCN(C)C)Cc4ccco4)sc3c2c1 the results were Kir21 block -4.5*, TMEM16A act inactive, SR-BI HDL uptake 19, FID counter 10, TMEM16A inh inactive and SR-BI uptake up -19.
Screening O=C(N/N=C/c1coc2ccccc2c1=O)c1ccc(Cl)cc1 returned Kir21 block 0.3, TMEM16A act inactive, SR-BI HDL uptake -16, FID counter -9, TMEM16A inh inactive and SR-BI uptake up 16.
CCOc1ccc(/C=N/NC(=O)Cc2csc(Nc3cccc(C(F)(F)F)c3)n2)cc1 was read as Kir21 block 0.98, TMEM16A act inactive, SR-BI HDL uptake 77*, FID counter -16, TMEM16A inh inactive and SR-BI uptake up -77.
CC1CCN(CCOc2ccc(C(=O)c3ccccc3)cc2)CC1 was read as Kir21 block -3.5, TMEM16A act inactive, FID counter 10 and TMEM16A inh inactive.
`NC(=NC(=O)c1ccc(Cl)cc1)N1N=CCC1c1ccccc1` (stereo unspecified) gave Kir21 block -0.22, TMEM16A act inactive, SR-BI HDL uptake 23, FID counter -18, TMEM16A inh inactive and SR-BI uptake up -23.
`Cc1cc(C(C)(C)CC(C)(C)C)ccc1OCCOCC[N+](C)(C)Cc1ccccc1` gave TMEM16A act inactive, SR-BI HDL uptake 51, TMEM16A inh 100* and SR-BI uptake up -51.
N=c1n(CCN2CCCCC2)c2ccccc2n1CC(O)COc1ccccc1 (stereo unspecified) was read as Kir21 block -3.2, TMEM16A act inactive, SR-BI HDL uptake -17, FID counter 36, TMEM16A inh inactive and SR-BI uptake up 17.
For COc1ccc(Cl)cc1C(=O)NCCN(C)C the results were Kir21 block 0, TMEM16A act inactive, SR-BI HDL uptake -27, FID counter -4, TMEM16A inh inactive and SR-BI uptake up 27.
O=C(/C=C/c1cc([N+](=O)[O-])ccc1OC(F)F)Nc1cccc(OC(F)F)c1 was read as Kir21 block -0.61, TMEM16A act inactive, SR-BI HDL uptake 75*, FID counter 5, TMEM16A inh inactive and SR-BI uptake up -75.
`Cc1ccc(C(=O)N2CCC3CC2c2cc(-c4ccc5c(c4)OCO5)ccc23)cc1` (stereo unspecified) gave SR-BI HDL uptake 10 and SR-BI uptake up -10.
Screening CCOC(=O)c1c(C)[nH]c(C)c1C(=O)CSc1nc2ccccc2n1CC returned Kir21 block -5.3*, TMEM16A act inactive, SR-BI HDL uptake 4, FID counter -25, TMEM16A inh inactive and SR-BI uptake up -4.
O=C(CN1C(=O)NC(c2ccccc2)(c2ccccc2)C1=O)NCCc1ccc(F)cc1 was read as TMEM16A act inactive, SR-BI HDL uptake 1 and SR-BI uptake up -1.
`COc1cc(NC(=O)c2cccc([N+](=O)[O-])c2)ccc1NC(=O)c1ccco1` gave Kir21 block -0.71, TMEM16A act inactive, SR-BI HDL uptake 89*, FID counter 4, TMEM16A inh inactive and SR-BI uptake up -89.
Screening CCc1ccccc1NC1=NCC(=O)N1Cc1ccc(OC)cc1 returned Kir21 block -4.9*, TMEM16A act inactive, SR-BI HDL uptake 18, FID counter -9, TMEM16A inh inactive and SR-BI uptake up -18.
For COc1cc(-c2nnc(-c3cccs3)o2)cc(OC)c1OC the results were Kir21 block -0.39, TMEM16A act inactive, SR-BI HDL uptake 42, FID counter -2, TMEM16A inh inactive and SR-BI uptake up -23.
Screening CCc1ccc(OCc2cccc(C(=O)N/N=C\c3cnn(C)c3C)c2)cc1 returned Kir21 block -0.26, TMEM16A act inactive, SR-BI HDL uptake 92*, FID counter -16 and SR-BI uptake up -92.
Screening O=C(CSc1nnnn1-c1cccc2c1CCCC2)N1CCCCC1 returned Kir21 block -4.3*, TMEM16A act inactive, SR-BI HDL uptake 11, FID counter -35, TMEM16A inh inactive and SR-BI uptake up -11.
For Fc1cccc(-c2cc3nc(-c4ccccc4)cc(N4CCC5(CC4)OCCO5)n3n2)c1 the results were Kir21 block 0.92, TMEM16A act inactive, SR-BI HDL uptake 26, FID counter -16, TMEM16A inh inactive and SR-BI uptake up -26.
`NC(=Nc1ccccc1)Nc1ccccc1` gave Kir21 block -0.42, TMEM16A act -14*, SR-BI HDL uptake -18, FID counter -4, TMEM16A inh inactive and SR-BI uptake up 18.
Cc1cc(C)cc(OCc2nnc(N)s2)c1 was read as Kir21 block -0.34, TMEM16A act inactive, SR-BI HDL uptake -29, FID counter 0, TMEM16A inh inactive and SR-BI uptake up 29.
C=CCSc1nnc(N2C(=O)C(O)=C(C(=O)c3ccco3)C2c2ccccc2F)s1 (stereo unspecified) was read as Kir21 block -0.55, TMEM16A act inactive, SR-BI HDL uptake 3, FID counter -34, TMEM16A inh inactive and SR-BI uptake up -3.
